# Test results taken from ChEMBL document CHEMBL1131242, “6beta-Acetoxynortropane: a potent muscarinic agonist with apparent selectivity toward M2-receptors” (J Med Chem, 1998).
# pKi: −log10 of the molar value.
# What was measured:
# [1] = molecular target: T1, Muscarinic acetylcholine receptor M1 (Rattus norvegicus) (UniProt P08482); assay: Percentage inhibition of binding of [3H]quinuclidinyl benzilate to muscarinic acetylcholine receptor M1 in rat cerebral cortical membranes; type: cell membranes; design: concentration or dose not given beside the values; conditions: Membrane, concentration not given here
# T1 sequence (whole entry): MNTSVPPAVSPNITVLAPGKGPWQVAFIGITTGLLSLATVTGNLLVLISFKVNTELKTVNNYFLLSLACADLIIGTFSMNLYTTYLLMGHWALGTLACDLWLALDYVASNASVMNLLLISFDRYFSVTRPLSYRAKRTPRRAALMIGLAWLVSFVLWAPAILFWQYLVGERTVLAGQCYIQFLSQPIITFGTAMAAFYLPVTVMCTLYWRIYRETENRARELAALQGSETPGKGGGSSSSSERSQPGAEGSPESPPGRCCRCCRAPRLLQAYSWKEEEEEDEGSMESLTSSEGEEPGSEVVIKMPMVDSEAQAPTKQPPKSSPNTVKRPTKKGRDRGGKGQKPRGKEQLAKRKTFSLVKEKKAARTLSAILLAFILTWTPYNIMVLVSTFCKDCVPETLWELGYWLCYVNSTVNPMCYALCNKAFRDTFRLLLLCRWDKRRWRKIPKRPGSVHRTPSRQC
# Outline: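 Rat cerebral cortex membranes were homogenised in 50 mM Tris-HCl pH 7.4 and diluted in HEPES binding buffer. They were incubated with 0.2 nM [3H]quinuclidinyl benzilate in 20 mM HEPES pH 7.4 with 10 mM MgCl2 and 100 mM NaCl for 30 min at 37 °C, in triplicate. Nonspecific binding used 1 µM atropine. Filtration was followed by scintillation counting.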
# [2] = molecular target: T2, Neuronal acetylcholine receptor; alpha4/beta2 (Rattus norvegicus) (UniProt P09483+P12390); assay: Inhibition of binding of [3H]nicotine to Nicotinic acetylcholine receptor alpha4-beta2 in rat cerebral cortical membranes at 100 uM concentration; type: cell membranes; conditions: Membrane
# Outline: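 [3H]nicotine (0.2 nM) binding to rat cortical membranes, with 200 µM diisopropyl fluorophosphate, 120 min at 0–4 °C, triplicate. Nonspecific binding with 1 µM nicotine. Percent inhibition at 100 µM test agent; mean ± SEM, n = 4.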
# [3] = molecular target: T2, Neuronal acetylcholine receptor; alpha4/beta2 (Rattus norvegicus); assay: (§1) The compound was evaluated for percentage inhibition of binding of [3H]- nicotine to Nicotinic acetylcholine receptor alpha4-beta2 in Rat Cerebral Cortical Membranes; type: protein-complex assay; design: concentration or dose not given beside the values; conditions: concentration not given here
# Outline: (§2)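 Rat cerebral cortex membranes with 0.2 nM [3H]nicotine in HEPES binding buffer pH 7.4 containing 200 µM diisopropyl fluorophosphate. Incubation was 120 min at 0–4 °C, in triplicate. Nonspecific binding used 1 µM nicotine. Samples were filtered through polyethylenimine-soaked GF/B filters and counted.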
# [4] = molecular target: T3, Neuronal acetylcholine receptor; alpha4/beta2 (Rattus norvegicus, UniProt P09483+P12390); assay: Inhibition of binding of [3H]nicotine to Nicotinic acetylcholine receptor alpha4-beta2 in rat cerebral cortical membranes; type: cell membranes, Membrane; outline: as §2
# [5] = molecular target: T3, Neuronal acetylcholine receptor; alpha4/beta2; assay: as §1; type: protein-complex assay; outline: as §2
# [6] = molecular target: Muscarinic acetylcholine receptor M3 (Rattus norvegicus) (UniProt P08483); conditions: Membrane; 300 uM
# Chain of Muscarinic acetylcholine receptor M3 (Rattus norvegicus) (P08483 whole entry, looked up): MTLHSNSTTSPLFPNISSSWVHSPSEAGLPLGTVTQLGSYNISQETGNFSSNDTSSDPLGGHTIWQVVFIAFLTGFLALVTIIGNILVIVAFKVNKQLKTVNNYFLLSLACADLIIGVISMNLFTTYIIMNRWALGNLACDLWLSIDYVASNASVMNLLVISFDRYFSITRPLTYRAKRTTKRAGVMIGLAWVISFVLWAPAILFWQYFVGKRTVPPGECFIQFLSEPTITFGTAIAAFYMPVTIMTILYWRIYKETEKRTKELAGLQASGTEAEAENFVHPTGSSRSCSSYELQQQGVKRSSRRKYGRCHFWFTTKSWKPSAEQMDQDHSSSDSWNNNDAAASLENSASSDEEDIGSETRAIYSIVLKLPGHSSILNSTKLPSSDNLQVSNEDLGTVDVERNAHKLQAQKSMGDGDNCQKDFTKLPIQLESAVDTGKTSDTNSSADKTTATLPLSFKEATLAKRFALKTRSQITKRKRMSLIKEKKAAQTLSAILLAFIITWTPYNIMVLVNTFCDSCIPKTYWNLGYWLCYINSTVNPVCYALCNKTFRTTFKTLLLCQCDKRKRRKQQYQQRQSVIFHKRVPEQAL
# T3 sequence (P09483 whole entry): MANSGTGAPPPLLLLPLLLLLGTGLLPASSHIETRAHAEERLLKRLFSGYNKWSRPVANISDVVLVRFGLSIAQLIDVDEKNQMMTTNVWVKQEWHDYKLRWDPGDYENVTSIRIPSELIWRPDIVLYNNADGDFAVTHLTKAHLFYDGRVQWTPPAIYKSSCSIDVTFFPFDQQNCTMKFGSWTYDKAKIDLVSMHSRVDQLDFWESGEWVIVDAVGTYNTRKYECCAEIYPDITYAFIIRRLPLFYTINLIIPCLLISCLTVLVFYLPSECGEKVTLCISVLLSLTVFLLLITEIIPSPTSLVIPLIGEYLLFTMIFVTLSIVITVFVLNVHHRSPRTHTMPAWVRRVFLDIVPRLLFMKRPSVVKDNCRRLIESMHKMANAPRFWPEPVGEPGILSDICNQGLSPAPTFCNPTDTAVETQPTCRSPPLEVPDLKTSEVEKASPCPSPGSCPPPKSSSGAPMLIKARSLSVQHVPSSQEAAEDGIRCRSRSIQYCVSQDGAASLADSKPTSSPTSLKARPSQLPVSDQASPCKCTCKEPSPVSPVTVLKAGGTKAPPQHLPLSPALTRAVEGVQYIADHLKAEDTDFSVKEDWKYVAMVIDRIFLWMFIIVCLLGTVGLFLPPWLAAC
# T3 sequence (P12390 whole entry): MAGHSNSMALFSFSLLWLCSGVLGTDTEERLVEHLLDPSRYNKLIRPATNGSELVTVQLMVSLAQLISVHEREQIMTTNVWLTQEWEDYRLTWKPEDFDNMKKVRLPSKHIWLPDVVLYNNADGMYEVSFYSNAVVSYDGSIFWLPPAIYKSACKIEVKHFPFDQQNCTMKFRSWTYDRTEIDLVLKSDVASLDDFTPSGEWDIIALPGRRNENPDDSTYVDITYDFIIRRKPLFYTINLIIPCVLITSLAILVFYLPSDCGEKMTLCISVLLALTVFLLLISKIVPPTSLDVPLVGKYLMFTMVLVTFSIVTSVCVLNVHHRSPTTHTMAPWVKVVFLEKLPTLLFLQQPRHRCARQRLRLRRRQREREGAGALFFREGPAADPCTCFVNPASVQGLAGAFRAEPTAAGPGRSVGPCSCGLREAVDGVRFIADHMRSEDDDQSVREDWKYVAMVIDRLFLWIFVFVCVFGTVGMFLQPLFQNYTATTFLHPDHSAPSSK
inhibition [6] [%],SMILES,inhibition [1] [%],inhibition [2] [%],inhibition [3] [%],pKi [4],pKi [5]
,CC(=O)O[C@@H]1CCC2NC1C[C@@H]2S(=O)(=O)c1ccccc1 (stereo partly specified),6,10,10,,
,CC(=O)O[C@H]1CCC2NC1C[C@@H]2S(=O)(=O)c1ccccc1 (stereo partly specified),0,16,16,,
,CC(=O)OC1CC2CC(=O)CC1N2C (stereo unspecified),0,5,5,,
,CCSC1CCC2NC1CC2C(=O)OC (stereo unspecified),7,50,50,,
,CC(=O)O[C@H]1CCC2CCC1N2 (stereo partly specified),,,,4.49,4.49
,COC(=O)[C@H]1CC2NC1CC[C@@H]2OC(C)=O (stereo partly specified),1,13,13,,
,CC(=O)OC1CC2CC(=O)CC1N2 (stereo unspecified),11,13,13,,
16,C[N+](C)(C)CCOC(N)=O,,,,,
